From the EternaBench riboswitch data

Tested on: MS2 coat protein
Experiment: apparent Kd, MS2 coat protein; higher = weaker binding; RNA-MaP array
In short: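 The designed RNAs, transcribed from sequenced DNA templates on an Illumina sequencing chip, were incubated with fluorescently labeled MS2 coat protein at room temperature. Protein ranged from 1.5 nM to 3 μM, with 0.8–1.5 h incubation at the lowest and 10–20 min at the highest concentrations, in Tris-HCl pH 7.5 buffer with KCl, MgCl2, BSA, DTT, tRNA and Tween20, with or without input ligand. The median of per-cluster binding-curve fits gives the apparent Kd, and designs measured on fewer than 10 clusters were excluded.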

[1] = designed as: ON switch for flavin mononucleotide, no ligand
[2] = ligand present: flavin mononucleotide, designed as: ON switch for flavin mononucleotide
[3] = designed as: OFF switch for flavin mononucleotide, no ligand
[4] = ligand present: flavin mononucleotide, designed as: OFF switch for flavin mononucleotide
[5] = designed as: OFF switch for theophylline, no ligand
[6] = ligand present: theophylline, designed as: OFF switch for theophylline

Row | Sequence | apparent Kd [1] [nM] | apparent Kd [2] [nM] | apparent Kd [3] [nM] | apparent Kd [4] [nM] | also measured
1 | CACCAAUUUCGAGGAUAUACGGCCGGUUAACAUUCGUCUUACAUGAGGAUCACCCAUGUGUUCGCGUAGAAGGCGAUUCUUAAU | 35.4 | 31.2 | – | – | –
2 | GGUGUUCCUCUAGGAUAUAGCGAUACAUGAGGAUCACCCAUGUUACUCCAGCGCGGCGGAUCGCUCUAGAAGGAGACAUAGCCA | – | – | 75.1 | 53.4 | –
3 | CAUCAGAGUGUCAGGAUAUGUUCAAAUAACUCGGGACAGAAGGGACAUGAGGAUCACCCAUGUGCAUAAAUUUA | – | – | 18.4 | 46.9 | –
4 | GAUAGUCCCAAGGAUAUGUGGGUUUUAUCUUCUACAGAAGGUGGGACAUGAGGAUCACCCAUGUUGCGGCGAGG | – | – | 26.8 | 261 | –
5 | AACUGGAAGGAAGGAUAUUCAACCACGAUCAGUGCCAAGCACAUGAGGAUCACCCAUGUUGUCCUGAAGAAGGUCCUAUGUCAA | – | – | 16.3 | 11.5 | –
6 | AAAUAAUCUAGUCCACAAUGUGACUCAGAUACCAGUGCAAAGCUACACCCUUGGCAGCUGGUUACAUGAGGAUCACCCAUGUCGU | – | – | – | – | apparent Kd [5]: 47.6 nM; apparent Kd [6]: 116 nM
7 | UAUUUUGCGAAGAAGGAAGCCUCACUGGAAUGCUUAGGAUAUUCUCGCGUGGAGCACAUGCACAUGAGGAUCACCCAUGUACCG | 28.7 | 20.1 | – | – | –
8 | GAACAGCGGCAGAAGGACUCGCGAUUGUGUACGAACAUGAGGAUCACCCAUGUGUGAGUAUUCCAGUAGGAUAUGCGUUCUAUA | – | – | 17.2 | 12.1 | –
9 | CUGGUUGUCAAAGGAUAUAAACGAUCACAUGAGGAUCACCCAUGUCUCCCUAUGUUAAUAAGCGCUUAGAAGGUUGAGCCAGCC | – | – | 31.3 | 34.4 | –
10 | AGGAAUAAGACAGGAUAUCGUAAAAUAUAAAACCGAGAAGGGUCACAUGAGGAUCACCCAUGUGUUCCAACGGUGAUCCCUAGA | – | – | 64.9 | 68.2 | –
11 | ACAUGAGGAUCACCCAUGUUGAACUACCAUCGAGGACCGGUACGGCCGCCACUCGCGUUCUCCUUAGCAUCAAGGUCCGCGAAAC | – | – | – | – | apparent Kd (designed as: OFF switch for tryptophan, no ligand): 13.3 nM; apparent Kd (ligand present: tryptophan, designed as: OFF switch for tryptophan): 12.7 nM
12 | CAAGCGCAUAAGUACGCAACUACAUGAGGAUCACCCAUGUGAAGAAGGGCACAUCUAUCCCACGUGCAGGAUAUUCUCCAAUUU | 44.8 | 51 | – | – | –
13 | AUGAAACAUGAGGAUCACCCAUGUGAGGAUAUGGUCUCGAACAAAAUACAAACACCAUCCAGAAGGCACAUGAA | – | – | 29.8 | 27.7 | –
14 | AGAAUGUCAGGAUAUACUCGCUAUGUCGCCAAGUCACGCCGACAUGAGGAUCACCCAUGUAGAAGGGACAAGUA | – | – | 12.9 | 11.7 | –
15 | AAAUGGGAGGUACGCACCACUACAUGAGGAUCACCCAUGUAUAGAAGGCAGGUCUGGACUCGUCCUGAGGAUAUAUGAUUUGAC | – | – | 17.9 | 16.5 | –
16 | ACGAGCCUAGGAUAUACAUGAGGAUCACCCAUGUGACUGAACACUCCGGUAUGUGCGGGUAGAAGGAGGUUCCA | – | – | 16.3 | 16.8 | –
17 | AGUGUAAUAUAAGGAUAUAACCGCACAAGAAUGUUAGAAGGUAUUUUACAUGAGGAUCACCCAUGUGAAUGUAGUCCUCACUAU | – | – | 9.6 | 10.5 | –
18 | GUACGGUUCCAAGGAUAUGAUAGGUGACAUGAGGAUCACCCAUGUGCCGGUGGUGGGAGCGAGGAUCAGAAGGUGGCCAGCGGU | 60 | 45.4 | – | – | –
19 | UUGAUAGCAGGAUAUACAUGAGGAUCACCCAUGUACAGGCAAAAGGGAACUGACCCACGUAGAAGGGCUUCGCA | – | – | 10.8 | 21 | –
20 | GGACGUGGGCAGGAUAUGCGAAUUGAUUGAGCGGCAGAAGGGCCUACAUGAGGAUCACCCAUGUAGAUGCUUAC | – | – | 5.4 | 11.7 | –
21 | CUAGAAGACACGGAGGAUAUGUUGUGUAUUACAUGAGGAUCACCCAUGUUCGGAAGUACCGAUUGACAGAAGGCCGUGCAAUCGCU | 6.66 | 5.73 | – | – | –
22 | GUUAUCGAACAUGAGGAUCACCCAUGUCAGAGCGGCCGACAGAGAAGGCCAAUUGACAAAUGAUUGGAGGAUAUCUGUACUUUU | 19.3 | 7.57 | – | – | –
23 | AGAGCGAAUCUAACAUGAGGAUCACCCAUGUGUUAUGUUCACGAGGAUAUGUAGUCACUUAGGCGACAGAAGGCGUUCCAAGUA | – | – | 29.3 | 22 | –
24 | UUACGGCCGGAAGGAUAUUGUGGCUCCGGAGUAACAUGAGGAUCACCCAUGUGAAUCAAACACAACAAGAAGGUCCCAAAUAGG | 15.9 | 15.5 | – | – | –
25 | AUACAACAUGAGGAUCACCCAUGUGCUUAAGUUAAAGGAUAUCUAGUGGAUUACAUGCGUAGAGAAGGUUAUUUUA | 12.2 | 8.55 | – | – | –
26 | UUGGAUGAAGGAGUGAAAAGCAACUCAGAUACCAGUCUGAGUAAUGACCCUUGGCAGCUGAGAACAUGAGGAUCACCCAUGUGAC | – | – | – | – | apparent Kd [5]: 15.2 nM; apparent Kd [6]: 32.2 nM
